High-throughput results as filed in PubChem.
CYP2C9 inh – blocks human cytochrome P450 2C9; CYP2C9 Supersomes, luciferin-H conversion, luminescence; inhibition, % at 5 µM; 96,000 compounds, 20% hits; AID 777;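 active = blocking of liver enzyme CYP2C9 beyond about 50% at 5 µM, limit read from the data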
Target sequence (P11712 whole entry, looked up): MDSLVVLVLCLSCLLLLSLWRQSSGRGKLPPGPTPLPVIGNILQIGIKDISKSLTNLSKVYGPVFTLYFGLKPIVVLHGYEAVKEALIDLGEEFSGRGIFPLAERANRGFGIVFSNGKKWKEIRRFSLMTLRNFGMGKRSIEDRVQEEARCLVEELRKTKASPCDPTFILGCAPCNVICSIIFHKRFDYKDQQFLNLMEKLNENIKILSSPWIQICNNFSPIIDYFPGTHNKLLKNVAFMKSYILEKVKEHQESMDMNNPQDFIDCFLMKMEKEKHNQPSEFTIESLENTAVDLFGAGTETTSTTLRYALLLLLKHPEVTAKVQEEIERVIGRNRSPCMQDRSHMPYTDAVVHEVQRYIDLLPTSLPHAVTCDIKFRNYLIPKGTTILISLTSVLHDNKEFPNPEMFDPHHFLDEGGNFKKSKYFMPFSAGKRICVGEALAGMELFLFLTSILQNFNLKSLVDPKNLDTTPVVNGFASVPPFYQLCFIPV
CYP2C9 activ – activators of human CYP2C9 | recombinant CYP2C9, luciferin-H conversion, luminescence; stronger effect = higher value; factor 1 = untreated enzyme, 0 = blocked | activation factor at 5 µM | 96,000 compounds, 1.4% hits | AID 1024;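 active = activation factor of 2 or more for CYP2C9 at a 5 µM dose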;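 note: 0 = sulfaphenazole-blocked wells and 1 = vehicle-only wells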
CYP2C19 inh – inhibitors of human CYP2C19; P33261; CYP2C19 Supersomes, luciferin-H EGE luminescence, 30 min; inhibition, % at 5 µM; 96,000 compounds, 21% hits;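 active = CYP2C19 inhibition above a set limit at 5 µM in the primary screen, cut at about 50% in these data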;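 note: plate controls were negative control wells for no effect and 2.5 mM tranylcypromine positive control for full effect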
E coli WT exp – growth inhibitors of E. coli BW25113 wild type. OD600 absorbance. growth inhibition, % at 100 µM. 98,000 compounds, 0.15% hits. AID 710;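 active = growth inhibition above about 50% at one test dose, limit read from the data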;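 note: growth measured after 20 h incubation at 37 °C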
Ecoli tolC – growth inhibitors of E. coli BW25113 tolC mutant; OD615; growth inhibition, % at 10 µM (by protocol); 65,000 compounds, 2.2% hits; AID 573;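 active = growth inhibition at or above a cutoff equal to the mean over every tested compound plus 3 SD, cut at about 60% in these data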;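 note: growth measured after 20 h incubation at 37 °C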
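Test system: E. coli BW25113 ΔtolC::kan bacteria | Medium: Kanamycin-containing LB broth (50 µg/mL) | Dosing: One dose of 10 µM final | Times: 20 h incubation with compound, 37 °C | Detection: Optical density read at 615 nm | Read-out basis: Percent growth inhibition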
CYP2C19 activ – activators of human cytochrome P450 2C19; P33261; recombinant CYP2C19, luciferin-H EGE luminescence; stronger effect = higher value; 0 = fully inhibited enzyme, 1 = untreated enzyme; activation factor at 5 µM; 96,000 tested, under 10 active;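 active = activation factor of at least 2 at 5 µM in the primary screen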;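 note: 0 = wells with 2.5 mM tranylcypromine and 1 = vehicle-only wells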
* hit, by the source's call; · = no result given. Shown are actives, neighbours in structure and some others; about 29% of the full set was active somewhere.

SMILES	CYP2C9 inh	CYP2C9 activ	CYP2C19 inh	E coli WT exp	Ecoli tolC	CYP2C19 activ
CCOC(=O)C1CCN(C(=O)CCNC(=O)c2cc(OC)c(OC)c(OC)c2)CC1	1.3	1	-13.3	7.0	-4.8	1.1
COc1ccc(C(CNC(=O)CCOc2ccccc2)N(C)C)cc1 (stereo unspecified)	15.4	0.8	54.9*	6.0	·	0.5
O=C(Cn1ncc2c(=O)oc3ccccc3c21)N1CCCc2ccccc21	66.7*	0.3	42.7	-2.0	16.9	0.6
CCOC(=O)c1cc(NC(=O)N2CCCc3ccccc32)c(C)nc1C	49.3	0.5	33.5	4.0	-1.0	0.7
CN(C)c1oc(-c2ccc(OCc3ccccc3)cc2)nc1C#N	14.9	0.9	79.5*	-9.0	13.0	0.2
CCNC(=S)NNC(=O)CCn1c2ccccc2c2ccccc21	-13.7	1.1	31.2	-6.0	·	0.7
O=c1[nH]c(CSc2nc3ccccc3o2)nc2c1cnn2-c1ccccc1	67.8*	0.3	78.4*	-7.0	10.4	0.2
CCOC(=O)c1nnc2ccnn2c1N	-5.5	1.1	6.1	-2.0	-13.7	0.9
COC(=O)c1cc2ccsc2n1CC(=O)N(C)c1ccccc1	23.1	0.8	55.8*	1.0	10.7	0.4
C=CCN1C(=O)/C(=C2/C(=O)N(CC(=O)O)c3ccccc32)S/C1=N/c1nccs1	13.0	0.9	-10.2	1.0	·	1.1
CCC(=O)N/C=C/n1cnc2cc(C(F)(F)F)ccc21	38.4	0.6	80.5*	11.0	-12.4	0.2
COc1ccc(NC(=O)Nc2cc(C)ccc2OC(F)F)c(OC)c1	30.1	0.7	33.0	-11.0	-7.3	0.7
COc1cc(Br)cc2cc(C(=O)N3CCN(c4ccccn4)CC3)c(=O)oc12	57.0*	0.4	74.2*	-3.0	·	0.3
CC(O)(CS(=O)(=O)Cc1ccccc1Cl)C(=O)Nc1cccc(C(F)(F)F)c1 (stereo unspecified)	38.0	0.6	54.3*	5.0	·	0.5
CCOC(=O)c1c(C)[nH]c(C(=O)COC(=O)CSC)c1C	56.5*	0.4	40.6	5.0	·	0.6
CCOC(=O)c1c(NC(=O)CSc2nnnn2CC)sc(C)c1C	51.5*	0.5	13.9	-7.0	17.9	0.9
CC(=O)c1c(C)[nH]c(C(=O)CSc2nnc(CN3CCCCCC3=O)n2-c2ccccn2)c1C	15.5	0.8	17.3	-1.0	-5.5	0.8
O=C(Cn1cnc2ccccc2c1=O)c1cccs1	42.9	0.6	23.9	17.0	·	0.8
COc1ccc(C2C3=C(CCCC3=O)Nc3nc4ccccc4n32)cc1OC (stereo unspecified)	·	·	·	·	-2.0	·
O=C(c1ccc(Cl)c(S(=O)(=O)NCc2ccco2)c1)N1CCN(c2ccccc2F)CC1	37.2	0.6	39.0	-10.0	·	0.6
O=C(CC1CC2CCC1C2)NCc1cccs1 (stereo unspecified)	18.8	0.8	66.4*	3.0	-17.2	0.3
O=C1CN(C(=O)CSc2nnc(-c3ccccc3)n2Cc2ccc3c(c2)OCO3)c2ccccc2N1	37.3	0.6	63.3*	4.0	12.3	0.4
N/C(COc1ccccc1)=N\NS(=O)(=O)c1ccccc1	-19.0	1.2	21.3	3.0	·	0.8
COc1ccc(-c2noc(CCC(=O)Nc3ccc(C)c(C)c3)n2)cc1	57.7*	0.4	38.6	-1.0	6.4	0.6
CCCOc1ccc(/C(O)=C2\C(=O)C(=O)N(CCCN(C)C)C23C(=O)N(C)c2ccccc23)cc1 (stereo unspecified)	-19.8	1.2	-3.5	·	-16.8	1
SMILES	CYP2C9 inh	CYP2C9 activ	CYP2C19 inh	E coli WT exp	Ecoli tolC	CYP2C19 activ
CCOC(=O)C1CCN(c2nnc(N3CCCC3=O)s2)CC1	-15.3	1.2	-12.6	0.0	-19.1	1.1
COc1ccc(CC(=O)Nc2ccc3c(c2)OCO3)cc1S(=O)(=O)N1CCOCC1	-4.9	1	-4.1	-3.0	-8.5	1
COc1ccccc1NCC(O)Cn1c2ccccc2c2ccccc21 (stereo unspecified)	76.8*	0.2	68.6*	-12.0	·	0.3
O/N=C/c1ccccc1Oc1ccccc1	45.4	0.5	73.1*	13.0	·	0.3
COc1ccccc1N/C(=N/S(=O)(=O)c1ccc(Cl)cc1)c1ccccc1	45.8	0.5	73.3*	-4.0	·	0.3
CC(C)=C(C#N)c1nc2ccccc2s1	-0.3	1	56.1*	2.0	0.6	0.4
COC(=O)c1nc2n(n1)C(c1cccc(Cl)c1)C1=C(CC(C)(C)CC1=O)N2 (stereo unspecified)	12.8	0.9	1.2	2.0	-1.9	1
C=CCC1(O)C(=O)Nc2ccccc21 (stereo unspecified)	-4.3	1	8.4	6.0	-5.6	0.9
COC(=O)Nc1snnc1C	15.7	0.8	8.6	3.0	·	0.9
Fc1ccc(OCc2nc(-c3ccc(Br)o3)no2)c(F)c1	27.4	0.7	94.4*	9.0	1.5	0.1
CCC(=O)Nc1ccc(C(=O)OCC(=O)c2ccc(C)c([N+](=O)[O-])c2)cc1	-20.4	1.2	-7.3	-5.0	·	1.1
Cc1occc1-c1nnc(SCC(=O)N2c3ccccc3CCc3ccccc32)n1C	32.0	0.7	29.3	1.0	9.1	0.7
CC(N)C12CC3CC(C1)CC(C(C)N)(C3)C2 (stereo unspecified)	-19.8	1.2	-23.4	1.0	-29.9	1.2
N/C(=N\OC(=O)C(c1ccccc1)c1ccccc1)c1cccnc1	51.1*	0.5	19.0	0.0	·	0.8
COc1ccccc1Oc1cc(C#N)c(C#N)cc1-n1nnc2ccccc21	12.9	0.9	-0.7	-19.0	32.2	1
COCCNC(=O)c1c(N)n(CCCn2ccnc2)c2nc3ccccc3nc12	89.2*	0.1	68.8*	0.0	·	0.3
O=C(NNC(=S)Nc1ccccc1)c1ccncc1	69.2*	0.3	69.5*	-2.0	·	0.3
CCC(=Nc1ccc(N)cc1)C1=C(O)C(C(=O)OC)C(C)(C)CC1=O (stereo unspecified)	28.7	0.7	20.6	4.0	-17.2	0.8
CCc1ccccc1NC(=O)CSc1nnc([C@@H]2CCCN2C(=O)OC(C)(C)C)o1	14.3	0.9	28.7	12.0	-4.9	0.7
CCOc1ncccc1C(=O)OCc1nnc(-c2ccccc2)o1	28.2	0.7	84.0*	1.0	17.0	0.2
CCOC(=O)c1oc2ccc(S(=O)(=O)Nc3ccc4c(c3)n(C)c(=O)n4C)cc2c1C	94.0*	0.1	79.3*	3.0	40.7	0.2
